In ChEMBL document CHEMBL1649147, “Antistaphylococcal activity of dihydrophthalazine antifolates, a family of novel antibacterial drugs” (2009):
In brackets after ≈: the same amount, converted by molar mass.

Legend:
Staphylococcus aureus [1] = test: Antibacterial activity against vancomycin-resistant Staphylococcus aureus VRS1 by broth macrodilution method; assay type: functional
Procedure, shortened: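 Michigan VRSA strain, one of 12 staphylococci later used in time-kill studies. MIC was determined by broth macrodilution and reported in μg/ml.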

[2] = test system: Staphylococcus epidermidis; test: Antibacterial activity against methicillin-resistant coagulase-negative Staphylococcus epidermidis 345 by broth macrodilution method; assay type: functional
[3] = test system: coagulase-negative staphylococci; test: Antibacterial activity against Tmp-susceptible coagulase-negative staphylococci by agar dilution method
[4] = test system: Staphylococcus epidermidis; test: Antibacterial activity against methicillin-resistant coagulase-negative Staphylococcus epidermidis 225 by broth macrodilution method; assay type: functional
[5] = test system: coagulase-negative staphylococci; test: Antibacterial activity against methicillin-susceptible coagulase-negative staphylococci by agar dilution method
Staphylococcus aureus [6] = test: Antibacterial activity against Tmp-susceptible coagulase-negative Staphylococcus aureus by agar dilution method; assay type: functional
Procedure, shortened: (§1)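 MICs by agar dilution on Mueller-Hinton agar following CLSI guidelines. S. aureus ATCC 29213 and E. faecalis ATCC 29212 were run as quality controls with each set, and test-strain MICs were kept only if control MICs fell within acceptable ranges.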

Staphylococcus aureus [7] = test: Antibacterial activity against Tmp-resistant Staphylococcus aureus by agar dilution method; assay type: functional; procedure, shortened: as §1
[8] = test system: Staphylococcus epidermidis; test: Antibacterial activity against methicillin-resistant, vancomycin-intermediate coagulase-negative Staphylococcus epidermidis 225 by agar dilution method; assay type: functional
Procedure, shortened: (§2)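 Agar dilution on Mueller-Hinton agar per CLSI guidelines. S. aureus ATCC 29213 and E. faecalis ATCC 29212 were run with each set, and test MICs were accepted only when the control strains fell within acceptable ranges.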

Staphylococcus aureus [9] = test: Antibacterial activity against methicillin-susceptible Staphylococcus aureus by agar dilution method; assay type: functional; procedure, shortened: as §2
Staphylococcus aureus [10] = test: microbe, parasite or virus in culture; details: ATCC43300
Staphylococcus aureus [11] = test: Antibacterial activity against methicillin-resistant Staphylococcus aureus ATCC 43300 by broth macrodilution method; assay type: functional; details: ATCC43300
Staphylococcus aureus [12] = test: microbe, parasite or virus in culture; details: 505
Staphylococcus aureus [13] = test: microbe, parasite or virus in culture; details: ATCC29213
[14] = test system: Staphylococcus epidermidis; test: Antibacterial activity against methicillin-susceptible coagulase-negative Staphylococcus epidermidis 051 by broth macrodilution method; assay type: functional
Staphylococcus aureus [15] = test: Antibacterial activity against methicillin-resistant Staphylococcus aureus 507 by broth macrodilution method; assay type: functional
[16] = test system: coagulase-negative staphylococci; test: Antibacterial activity against methicillin-resistant coagulase-negative staphylococci by agar dilution method
[17] = test system: Staphylococcus epidermidis; test: Antibacterial activity against methicillin-resistant coagulase-negative Staphylococcus epidermidis 197 after 50 passages by agar dilution method; assay type: functional
Procedure, shortened: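 Daily serial passage for up to 50 days at 35°C for 24 h in 1 ml MHB. Each transfer used 10 µl from the tube nearest the MIC (1–2 dilutions below) with the same turbidity as the drug-free control. MICs were measured by agar dilution, with changes given as log2 steps.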

Staphylococcus aureus [18] = test: Antibacterial activity against methicillin-resistant Staphylococcus aureus by agar dilution method; assay type: functional; procedure, shortened: as §2
Staphylococcus aureus [19] = test: Antibacterial activity against methicillin-susceptible, vancomycin-intermediate Staphylococcus aureus 505 by broth macrodilution method; assay type: functional
[20] = test system: Staphylococcus epidermidis; test: Antibacterial activity against methicillin-resistant coagulase-negative Staphylococcus epidermidis 197 by broth macrodilution method; assay type: functional
Staphylococcus aureus [21] = test: Antibacterial activity against methicillin-resistant and vancomycin-resistant Staphylococcus aureus VRS1 by agar dilution method; assay type: functional; procedure, shortened: as §2
Staphylococcus aureus [22] = test: Antibacterial activity against methicillin-resistant Staphylococcus aureus 145 by broth macrodilution method; assay type: functional
[23] = test system: Staphylococcus epidermidis; test: Antibacterial activity against methicillin-susceptible coagulase-negative Staphylococcus epidermidis 057 by broth macrodilution method; assay type: functional
Staphylococcus aureus [24] = test: Antibacterial activity against methicillin-susceptible Staphylococcus aureus ATCC 29213 by broth macrodilution method; assay type: functional; details: ATCC29213
Staphylococcus aureus [25] = test: Antibacterial activity against methicillin-susceptible Staphylococcus aureus 505 by broth macrodilution method; assay type: functional
[26] = test system: Staphylococcus epidermidis; test: Antibacterial activity against methicillin-resistant coagulase-negative Staphylococcus epidermidis 074 by broth macrodilution method; assay type: functional
[27] = test system: Staphylococcus epidermidis; test: Antibacterial activity against methicillin-resistant, Linezolid non-susceptible coagulase-negative Staphylococcus epidermidis 345 by agar dilution method; assay type: functional
Staphylococcus aureus [28] = test: Antibacterial activity against Tmp-susceptible Staphylococcus aureus by agar dilution method; assay type: functional; procedure, shortened: as §1
[29] = test system: coagulase-negative staphylococci; test: Antibacterial activity against Tmp-resistant coagulase-negative staphylococci by agar dilution method

SMILES: COc1cc(Cc2cnc(N)nc2N)cc(OC)c1OC [TRIMETHOPRIM]
- MIC (Staphylococcus aureus [1]): > 128 µg/mL
- MIC [2]: > 128 µg/mL
- MIC50 [3]: 0.25 µg/mL (≈ 0.861 µM)
- MIC90 [3]: 2 µg/mL (≈ 6.89 µM)
- MIC [4]: > 128 µg/mL
- MIC90 [5]: 64 µg/mL (≈ 220 µM)
- MIC (Staphylococcus aureus [6]): 0.03 µg/mL (≈ 0.103 µM)
- MIC (Staphylococcus aureus [7]): 32 µg/mL (≈ 110 µM)
- MIC50 (Staphylococcus aureus [7]): > 128 µg/mL
- MIC [8]: > 128 µg/mL
- MIC50 (Staphylococcus aureus [9]): 0.5 µg/mL (≈ 1.72 µM)
- MIC90 (Staphylococcus aureus [9]): > 128 µg/mL
- MIC (Staphylococcus aureus [10]): > 128 µg/mL
- MIC (Staphylococcus aureus [11]): 1 µg/mL (≈ 3.44 µM)
- MIC (Staphylococcus aureus [12]): > 128 µg/mL
- MIC (Staphylococcus aureus [13]): > 128 µg/mL
- MIC [14]: 128 µg/mL (≈ 441 µM)
- MIC (Staphylococcus aureus [15]): 128 µg/mL (≈ 441 µM)
- MIC50 [16]: 128 µg/mL (≈ 441 µM)
- MIC [17]: 64 µg/mL (≈ 220 µM)
- MIC (Staphylococcus aureus [18]): ≤ 0.008 µg/mL
- MIC50 (Staphylococcus aureus [18]): 0.5 µg/mL (≈ 1.72 µM)
- MIC (Staphylococcus aureus [19]): 1 µg/mL (≈ 3.44 µM)
- MIC [20]: 0.5 µg/mL (≈ 1.72 µM)
- MIC (Staphylococcus aureus [21]): > 128 µg/mL
- MIC (Staphylococcus aureus [22]): > 128 µg/mL
- MIC [23]: 128 µg/mL (≈ 441 µM)
- MIC (Staphylococcus aureus [24]): 1 µg/mL (≈ 3.44 µM)
- MIC (Staphylococcus aureus [25]): 1 µg/mL (≈ 3.44 µM)
- MIC [26]: 4 µg/mL (≈ 13.8 µM)
- MIC [27]: > 128 µg/mL
- MIC50 (Staphylococcus aureus [28]): 0.5 µg/mL (≈ 1.72 µM)
- MIC90 (Staphylococcus aureus [28]): 0.5 µg/mL (≈ 1.72 µM)
- MIC50 [29]: > 128 µg/mL
